PAX8 inh HTS = PAX8 transcriptional activity inhibition; RMG-I TPO-luciferase reporter, SteadyGlo, 24 h; inhibition, % at 12.6 µM; actives 1.2% (n = 360,000); AID 652154;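 active = mean replicate inhibition at least 60% with every replicate also reaching 60%; inconclusive = only one of the two criteria is met; inactive = mean below 60% and not all replicates reaching 60%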;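 also: luciferase light reporting Pax8 driven TPO promoter activity; plate controls were median of neutral control wells for no effect and mitoxantrone controls for full effect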
aSyn 5UTR inh = MLPCN primary screen, SNCA 5' untranslated region. alpha-synuclein 5'UTR reporter, inhibitor activity. inhibition, % (tested at 7.5 µM). actives 0.82% (n = 300,000). AID 1813; in the data active = inhibition above about 60%; inconclusive = no clear call, values can overlap the other calls;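 also: H4 neuroglioblastoma cells stably carrying SNCA 5'UTR luciferase fusion; 0% = DMSO wells and 100% = positive control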
FN deposit inh = fibronectin deposition inhibition; inhibition, % at 12.6 µM; AH1F fibroblasts, Alexa488-fibronectin deposition fluorescence, overnight; AID 743247; actives 0.086% (n = 350,000);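 active = mean inhibition across replicates of 30% or more, regardless of how many single replicates reach that level; inconclusive = mean under 30% yet at least half of replicates reach 30%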;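 also: positive control wells lacked labelled fibronectin entirely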
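Measured by – fluorescence 485/525 nm · System – AH1F fibroblast monolayer, labelled fibronectin deposition · Amount – 10000 cells per well · Buffer or medium – serum-reduced DMEM (2% serum) · Doses – single dose, pinned · Also added – fluorescent fibronectin at 24 nM final · Schedule – 1 h cell attachment, overnight exposure to compound and label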
EWS-Fli block = inhibitors of EWS/Fli oncoprotein transcriptional activity; inhibition, % at 12.6 µM; A673 NR0B1-luciferase reporter, viability-normalised; AID 651661; actives 0.67% (n = 350,000);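 active = mean inhibition of at least 50% after viability correction, with every replicate also passing that limit; inconclusive = mean reaches 50% but only one of two replicates passes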;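 also: firefly luciferase signal divided by Alamar Blue viability fluorescence both relative to DMSO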
Shn3 inh set2 = inhibitors of Schnurri-3 3'UTR reporter in osteoblasts. AID 588674. inhibition, % at 12.5 µM. Clone20 osteoblast Shn3 3'UTR firefly luciferase, 24 h. actives 0.52% (n = 360,000);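 active = mean inhibition of at least 75% with every replicate also reaching 75%; inconclusive = mean inhibition at least 75% but some replicate below; inactive = mean inhibition below 75%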;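 also: 0% = median of neutral control wells and 100% = pilot-screen positive control compound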
EBV LMP1 NFkB = reduces LMP1-driven NF-kappaB luciferase signal. LMP1-induced NF-kappaB luciferase reporter cells, luminescence. inhibition, % at 12.5 µM. actives 0.69% (n = 350,000); in the data active = inhibition above about 41%; inconclusive = no clear call, values can overlap the other calls;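 also: 0% = neutral control wells and 100% = reference inhibitor control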
Active calls of the source: *; u = inconclusive; x = not tested or not shown. A selection: hits, their analogues and other compounds. The true share with any hit is near 2.1%.

SMILES | PAX8 inh HTS | aSyn 5UTR inh | FN deposit inh | EWS-Fli block | Shn3 inh set2 | EBV LMP1 NFkB
C[C@@H]1CN([C@H](C)CO)C(=O)c2cc(NS(=O)(=O)c3ccc(F)cc3)ccc2O[C@H]1CN(C)S(=O)(=O)c1ccccc1 | 30 | x | x | 0 | x | x
CC(C)c1nnc(NC(=O)c2nc(S(=O)(=O)Cc3ccccc3)ncc2Cl)s1 | 17 | -81 | 8 | 64* | 94* | 11
C[C@@H]1CCCCO[C@@H](CN(C)S(=O)(=O)c2ccc(F)cc2)[C@@H](C)CN([C@H](C)CO)C(=O)c2cc(NC(=O)Nc3ccc(C(F)(F)F)cc3)ccc2O1 | 32 | x | -6 | -12 | x | x
O=c1c(Br)ccc(Br)cc1Br | 118* | x | 36* | 37 | 97* | -2
O=C(C[C@H]1CC[C@H]2[C@@H](COC[C@H](O)CN2C(=O)c2ccccc2)O1)N1CCOCC1 | -14 | x | -6 | 6 | x | x
CCCNC(=O)N(C)C[C@@H]1Oc2cc(C#Cc3ccccn3)ccc2S(=O)(=O)N([C@@H](C)CO)C[C@@H]1C | x | x | -1 | -6 | x | x
O=C(C#Cc1cccc([N+](=O)[O-])c1)c1ccccc1 | x | -2 | x | x | 93* | 46*
O=C([C@H]1[C@H](CO)[C@H]2Cn3c(ccc(-c4ccccc4)c3=O)[C@H]2N1Cc1cocn1)N1CCCCC1 | 1 | x | x | -2 | x | x
CCn1cc(CN(C)S(=O)(=O)c2cccc([N+](=O)[O-])c2)cn1 | 1 | 10 | -4 | -1 | -5 | -3
CN(CC(=O)NCc1ccc2c(c1)OCO2)S(=O)(=O)c1ccc(Br)s1 | x | 4 | x | x | 94* | -7
O=C(CCNS(=O)(=O)c1cccc2nonc12)NC1CCCc2ccccc21 (stereo unspecified) | x | x | 36* | x | 3 | 5
CO[C@H]1CN(C)C(=O)c2ccc(NC(=O)Cc3ccccc3)cc2OC[C@H](C)N(C(=O)c2ccccc2F)C[C@H]1C | 0 | x | -14 | 5 | x | x
Cc1ccc(-c2nc3ncccc3o2)cc1NC(=O)c1ccco1 | x | -29 | 32* | x | -4 | -8
Cc1ccc2nc(CCc3ccc(N)cc3)[nH]c2c1 | -94 | -136 | -14 | -80 | -29 | -16
NC(Cc1ccc(Cl)cc1)c1csc(NC(=O)NCCc2ccccc2)n1 (stereo unspecified) | -4 | x | 10 | 22 | -11 | x
Cc1ccc(S(=O)(=O)Nc2ccc3c(c2)C(=O)N([C@H](C)CO)C[C@@H](C)[C@@H](CN(C)Cc2ccccc2)OCCCC[C@@H](C)O3)cc1 | 11 | x | -2 | 17 | x | x
CN(C)C(=O)C[C@H]1C=C[C@H](NC(=O)Nc2cccc(F)c2)[C@@H](CO)O1 | -1 | x | -5 | -2 | x | x
Cc1ccc(S(=O)(=O)Nc2ccc3c(c2)C(=O)N([C@@H](C)CO)C[C@H](C)[C@H](CN(C)S(=O)(=O)c2ccccc2)OCCCC[C@H](C)O3)cc1 | 67* | x | -6 | 12 | x | x
COCC(=O)Nc1ccc2c(c1)C(=O)N(C)C[C@H](OC)[C@H](C)CN(Cc1cc(F)ccc1F)[C@@H](C)CO2 | 4 | x | -3 | -5 | x | x
O=C1C=C(c2cc3ccccc3s2)CCC1 | -163 | -86 | -7 | -103 | -118 | 51*
C[C@H]1CCCCO[C@H](CN(C)C(=O)NC2CCCCC2)[C@@H](C)CN([C@@H](C)CO)C(=O)c2cc(NC(=O)Cc3ccccc3)ccc2O1 | x | x | x | 9 | x | x
O=[N+]([O-])c1cc(Br)c(Nc2ccccc2)c([N+](=O)[O-])c1 | 84* | 33 | -13 | 30 | 29 | -3
Cc1ccc(-c2ccc3c(c2)O[C@@H](CN(C)Cc2ccccn2)[C@H](C)CN([C@@H](C)CO)S3(=O)=O)cc1 | x | x | x | 31 | x | x
COc1ccccc1CNc1nc(Nc2cccc(-c3cnco3)c2)c2sccc2n1 | 74* | x | -1 | 3 | 84 | x
Cc1ccc(S(=O)(=O)Nc2ccc3c(c2)C(=O)N([C@H](C)CO)C[C@@H](C)[C@@H](CN(C)Cc2ccc(C(F)(F)F)cc2)OCCCC[C@H](C)O3)cc1 | 96* | x | 1 | 18 | x | x
SMILES | PAX8 inh HTS | aSyn 5UTR inh | FN deposit inh | EWS-Fli block | Shn3 inh set2 | EBV LMP1 NFkB
CC1C/C(=C\c2cccnc2)C(=O)/C(=C/c2cccnc2)C1 (stereo unspecified) | x | x | x | x | 71 | 92*
CS(=O)(=O)Nc1ccc(C2=NN(S(C)(=O)=O)C(c3ccccc3)C2)cc1 (stereo unspecified) | -6 | -34 | -5 | -10 | -9 | 66*
C[C@@H]1CN([C@@H](C)CO)C(=O)c2cc(NC(=O)Nc3ccc(C(F)(F)F)cc3)ccc2O[C@@H](C)CCCCO[C@H]1CN(C)Cc1ccncc1 | 86* | x | x | 14 | x | x
COc1ccccc1NC(=O)N[C@@H]1CC[C@@H](CCNS(=O)(=O)c2ccc(C)cc2)O[C@@H]1CO | -2 | x | x | -7 | x | x
CCc1ccc2c(c1)Sc1ccccc1CC2N1CCN(C)CC1 (stereo unspecified) | 21 | -16 | -4 | 21 | -4 | -10
C[C@H](CO)N1C[C@H](C)[C@@H](CN(C)S(=O)(=O)c2cccs2)Oc2ccc(NS(=O)(=O)c3ccc(F)cc3)cc2CC1=O | 14 | x | x | -7 | x | x
CCC(=O)Nc1ccc2c(c1)C(=O)N(C)[C@@H]1CC[C@H](CC(=O)NCc3ccccc3)O[C@@H]1CO2 | -6 | x | -8 | -3 | x | x
C[C@@H]1CN([C@H](C)CO)C(=O)c2cc(NC(=O)Nc3ccc(F)cc3)ccc2O[C@@H](C)CCCCO[C@H]1CN(C)C(=O)Nc1ccc(F)cc1 | 86* | x | 10 | 9 | x | x
Cc1ccc(C(=O)c2cc([N+](=O)[O-])ccc2N2CCN(C)CC2)cc1 | x | u | x | x | 38 | 15
O=C(NC1CCCCC1)N[C@@H]1CC[C@@H](CCNS(=O)(=O)c2ccccc2)O[C@@H]1CO | 11 | x | x | -9 | x | x
CNC[C@@H]1Oc2ccc(NS(=O)(=O)c3cn(C)cn3)cc2CC(=O)N([C@H](C)CO)C[C@@H]1C | -19 | x | 0 | -3 | x | x
CCCCN1CC(COCc2ccccc2)Oc2cccc(Oc3ccc(F)cc3)c2S1(=O)=O (stereo unspecified) | 40 | x | 10 | 3 | 44 | 4
COc1cc(NC(=O)c2cccc([N+](=O)[O-])c2)ccc1NC(=O)c1ccco1 | 9 | -32 | 2 | 1 | 0 | 10
Cc1ccc(C(O)c2ncc(-c3cccc4ccccc34)[nH]2)cc1F (stereo unspecified) | 0 | x | 30* | 7 | 6 | x
C[C@H]1CCCCO[C@H](CN(C)C(=O)Nc2ccc(C(F)(F)F)cc2)[C@@H](C)CN([C@@H](C)CO)C(=O)c2cc(NS(=O)(=O)c3ccc(Cl)cc3)ccc2O1 | 91* | x | x | 13 | x | x
O=C(C[C@@H]1CC[C@@H]2[C@H](COC[C@@H](O)CN2C(=O)Nc2ccc(C(F)(F)F)cc2)O1)NC1Cc2ccccc2C1 | 88* | x | -13 | 31 | x | x
C[C@@H]1CN([C@@H](C)CO)C(=O)Cc2cc(NS(=O)(=O)c3ccccc3)ccc2O[C@@H]1CN(C)C(=O)Nc1cccc2ccccc12 | 73* | x | x | 6 | x | x
C[C@H]1CN([C@@H](C)CO)C(=O)c2cccc(NC(=O)CCCCCC(=O)Nc3ccccc3N)c2O[C@@H]1CN(C)C | 15 | x | x | x | x | x
Cc1ccc(-c2ccc3c(c2)O[C@@H](CN(C)C(=O)Nc2ccccc2)[C@@H](C)CN([C@H](C)CO)S3(=O)=O)cc1 | 68* | x | 5 | -19 | x | x
Cc1ccc(/C=C/c2nc3ccccc3s2)s1 | x | 71* | 2 | x | 13 | 43*

Bioassay records from PubChem.
